In ChEMBL document CHEMBL5724801, “EUbOPEN Chemogenomics Library - Multiplex” (2024):
Values joined by “and” are separate entries in the source; they are usually repeats but may differ in a detail not shown here. Equal values may be shown once.

System: Fibroblast
Test: Multiplex assay against human fibroblast
Assay type: toxicity, cell-based
Outline: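 Phenotypes for tubulin, mitochondrial mass and membrane permeability are expressed as per cents of healthy-nucleus cells. Cells were stained live at seeding with Hoechst33342, BioTracker Green Microtubule Cytoskeleton Dye, MitoTracker Red and Annexin V Alexa Fluor 680, then imaged after compound addition on a CQ1 microscope at 37°C and 5% CO2. Machine-learning gating in CellPathfinder separated Hoechst high-intensity objects from normal cells, divided normal cells by nuclear state (healthy, pyknosed, fragmented) and divided pyknosed cells into mitotic or apoptotic.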

[1] = 12 h, 1 µM, compound concentration 1 uM
[2] = 12 h, 10 µM, compound concentration 10 uM
[3] = 24 h, 1 µM, compound concentration 1 uM
[4] = 24 h, 10 µM, compound concentration 10 uM
[5] = 48 h, 1 µM, compound concentration 1 uM
[6] = 48 h, 10 µM, compound concentration 10 uM

## CC(C)(C)c1ccc(CSc2cnn(C(C)(C)C)c(=O)c2Cl)cc1 [PYRIDABEN]
[1]
  Population Apoptotic (%): 46% and 44%
  Population Fragmented Nuclei (%): 15% and 27%
  Population Healthy Nuclei (%): 66% and 47%
  Population Hoechst High Intensity Objects (%): 1% and 4%
  Population Membrane Permeable-Phenotype (%): 3% and 12%
  Population Mitochondria Different-Phenotype (%): 1% and 7%
  Population Mitotic Cells (%): 53% and 55%
  Population Normal (%): 98% and 95%
  Population Pyknosed Nuclei (%): 17% and 25%
  Population Tubulin-Different-Phenotype (%): 28% and 57%
  Total Cell Count: 148 and 142
[2]
  Population Apoptotic (%): 25% and 47%
  Population Fragmented Nuclei (%): 11% and 25%
  Population Healthy Nuclei (%): 68% and 49%
  Population Hoechst High Intensity Objects (%): 4% and 1%
  Population Membrane Permeable-Phenotype (%): 2% and 12%
  Population Mitochondria Different-Phenotype (%): 5% and 4%
  Population Mitotic Cells (%): 74% and 52%
  Population Normal (%): 95% and 98%
  Population Pyknosed Nuclei (%): 20% and 25%
  Population Tubulin-Different-Phenotype (%): 35% and 54%
  Total Cell Count: 139 and 136
[3]
  Population Apoptotic (%): 35% and 36%
  Population Fragmented Nuclei (%): 17% and 30%
  Population Healthy Nuclei (%): 71% and 48%
  Population Hoechst High Intensity Objects (%): 0% and 4%
  Population Membrane Permeable-Phenotype (%): 0% and 7%
  Population Mitochondria Different-Phenotype (%): 2% and 8%
  Population Mitotic Cells (%): 64% and 63%
  Population Normal (%): 99% and 95%
  Population Pyknosed Nuclei (%): 11% and 21%
  Population Tubulin-Different-Phenotype (%): 20% and 50%
  Total Cell Count: 148
[4]
  Population Apoptotic (%): 56% and 54%
  Population Fragmented Nuclei (%): 13% and 28%
  Population Healthy Nuclei (%): 62% and 48%
  Population Hoechst High Intensity Objects (%): 2% and 0%
  Population Membrane Permeable-Phenotype (%): 1% and 9%
  Population Mitochondria Different-Phenotype (%): 7% and 9%
  Population Mitotic Cells (%): 43% and 45%
  Population Normal (%): 97% and 99%
  Population Pyknosed Nuclei (%): 23% and 22%
  Population Tubulin-Different-Phenotype (%): 40% and 53%
  Total Cell Count: 139 and 136
[5]
  Population Apoptotic (%): 50% and 45%
  Population Fragmented Nuclei (%): 27% and 43%
  Population Healthy Nuclei (%): 62% and 41%
  Population Hoechst High Intensity Objects (%): 1% and 4%
  Population Membrane Permeable-Phenotype (%): 0% and 6%
  Population Mitotic Cells (%): 50% and 54%
  Population Normal (%): 98% and 95%
  Population Pyknosed Nuclei (%): 9% and 15%
  Population Tubulin-Different-Phenotype (%): 28% and 63%
  Total Cell Count: 164 and 153
[6]
  Population Apoptotic (%): 72% and 63%
  Population Fragmented Nuclei (%): 19% and 36%
  Population Healthy Nuclei (%): 62% and 48%
  Population Hoechst High Intensity Objects (%): 4% and 5%
  Population Membrane Permeable-Phenotype (%): 0% and 8%
  Population Mitochondria Different-Phenotype (%): 8% and 10%
  Population Mitotic Cells (%): 28% and 36%
  Population Normal (%): 95% and 94%
  Population Pyknosed Nuclei (%): 18% and 15%
  Population Tubulin-Different-Phenotype (%): 49% and 58%
  Total Cell Count: 143 and 131
